SR-BI DiI-HDL act: activators of SR-BI mediated HDL lipid uptake. CHO ldlA[mSR-BI] cells, DiI-HDL uptake fluorescence, 3 h; 100 = double the neutral-control signal. activation, % at 12.5 µM. 320,000 tested, 0.096% active;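 active means mean replicate activation of at least 60% and every replicate at or above 60%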;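 further: 0% = median plate neutral-control signal and 100% = twice that signal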
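Test system: SR-BI-overexpressing, LDLR-lacking CHO cells; Also added: labelled HDL, 10 µg/mL; Measured by: bottom-read cell fluorescence after medium removal, ex 550/em 595 nm; Timing: 3 h uptake period with compound, 37 °C; Buffer or medium: F12, 0.5% BSA, 25 mM HEPES; Doses: single compound concentration, delivered by pin transfer.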
AHR activator: activators of human aryl hydrocarbon receptor; activation, % at 5 µM; AHR-responsive luciferase reporter cells, luminescence; 320,000 tested, 2.5% active; P35869; in the data active means activation above about 47%;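 further: 0% = vehicle wells and 100% = reference agonist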
HIF activator: HIF pathway transcriptional activation; U2OS HRE-luciferase reporter, luminescence; normalized: DMSO 0%, desferrioxamine 100%; activation, % at 7.5 µM (by protocol); 300,000 tested, 0.32% active;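 active means mean activation of at least 10% of the iron chelator positive control signal, with at least half of replicates also reaching 10%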
SR-BI HDL uptake: inhibitors of mouse SR-BI mediated HDL lipid uptake; 320,000 tested, 0.96% active; inhibition, % at 12.5 µM; ldlA[mSR-BI] CHO cells, DiI-HDL uptake fluorescence, 3 h; Q61009;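 active means mean replicate inhibition of at least 70% and a set share of replicates each scoring 70 or more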;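 further: 0% = median of neutral control wells and 100% = median of positive control wells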
ABCB6 inh 2: human ABCB6 transporter inhibition; AID 602162; 360,000 tested, 0.19% active; Q9NP58; fluorescence ratio to DMSO, % at 10 µM; K562-ABCB6 porphyrin accumulation, flow cytometry, 1 h; stronger effect = lower value;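 active means fluorescence ratio to DMSO below 75%, the collection mean minus 3 SD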;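 further: signal is porphyrin accumulated inside mitochondria; 100% equals median channel fluorescence of DMSO control wells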
GAA850 FXN act: activators of GAA850 frataxin (FXN) promoter; HEK293 lucGAA850 FXN promoter luciferase reporter, 24 h; percent of 10 µM SAHA response; activation, % at 6 µM; 360,000 tested, 0.56% active; AID 540364;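 active means activation above the average of all compounds screened plus 3 SD, cutoff fixed separately per campaign, cut at about 7.5% in these data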;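 further: 0% = DMSO wells and 100% = 10 µM SAHA wells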
DiI quencher: counter-screen for SR-BI lipid transfer inhibitors: DiI fluorescence quenchers; AID 540326; 470 tested, 20% active; AC50, µM (highest dose often 35 µM), inactives show top-dose activity change, negative = quenching; shares compounds with SR-BI HDL uptake; cell-free DiI-HDL fluorescence quenching, 30 min;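 active means quenching, a falling signal, with AC50 below a set limit tied to the top valid dose, actives reach about 32 µM in these data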
Active calls of the source: *; i = inactive; ? = inconclusive; · = no result given. Hits are enriched below; roughly 3.9% of the tested compounds scored in any of these assays.

SMILES | SR-BI DiI-HDL act | AHR activator | HIF activator | SR-BI HDL uptake | ABCB6 inh 2 | GAA850 FXN act | DiI quencher
CC(=O)c1ccc(NC(=O)C2=CC(c3cccs3)=NS(=O)(=O)N2C)cc1 | 5.3 | 0.4 | -0.3 | -5.3 | 99.0 | 0.0 | ·
COc1cc(OC)cc(C(=O)N[C@H](C(=O)Nc2nc(-c3cc(OC)ccc3OC)cs2)C(C)C)c1 | -70.8 | 0.6 | 0.0 | ? | 97.0 | -3.6 | -1.1%
COc1ccc(COC(=O)c2ccc(Br)c(S(=O)(=O)N3CCOCC3)c2)cc1F | -73.8 | -4.7 | 0.1 | 73.8* | 99.0 | -1.7 | 2.0%
Cc1noc(C)c1COC(=O)c1ccccc1Sc1ccccc1C#N | 4.2 | -0.9 | -0.4 | -4.2 | 92.0 | 1.4 | ·
COc1ccc(S(=O)(=O)N2CCC(C(=O)NN3CCCCC3)CC2)cc1OC | 8.6 | -0.8 | · | -8.6 | 99.0 | 0.4 | -1.9%
O=C(NNc1ccc(Cl)cc1)C1CCC1 | 32.1 | 10.1 | -0.4 | -32.1 | 102.0 | 1.7 | ·
Cc1ccsc1-c1nc(-c2ccccc2)c(-c2ccccc2)[nH]1 | -71.3 | 28.0 | -0.3 | 71.3* | 98.0 | -0.2 | 32.3µM*
COc1cc(NC(=O)c2cc(-n3cnnc3)ccc2Cl)cc(OC)c1 | -43.6 | 12.4 | 0.1 | 43.6 | 94.0 | 1.9 | -1.8%
CC[C@@H](C)[C@H](NC(=O)Cc1c(C)c2cc3c(C)c(C)oc3c(C)c2oc1=O)C(=O)O | -94.5 | -0.4 | 0.4 | 94.5* | 93.0 | 1.6 | -2.7%
CCOc1ccc(C(=O)Nc2ccc(S(=O)(=O)N3C[C@@H]4C[C@@H](C3)c3cccc(=O)n3C4)cc2)cc1 | -74.9 | -1.3 | · | 74.9* | 95.0 | -2.0 | -1.3%
Cc1ccc2nc(-c3ccccc3)cc(C(=O)N3CCN(c4ccccc4O)CC3)c2c1 | -34.7 | 20.8 | 1.8 | 34.7 | 97.0 | 1.1 | -11.4%
O=C1[C@@H]2Cc3c([nH]c4ccccc34)C(c3cccc([N+](=O)[O-])c3)N2C(=O)CN1CCCO (some centres undefined) | -81.8 | 14.9 | 0.9 | 81.8* | 99.0 | 0.3 | -16.2%
Cc1cc(C)n(CC(=O)NC2CCCc3c2cnn3-c2ccc(C)c(C)c2)n1 (centres undefined) | -72.2 | 4.0 | 4.0 | ? | 102.0 | 1.2 | -1.9%
Cc1ccc(NC(=O)NCc2ccc3c(c2)OCO3)c(C)c1 | 5.3 | 1.6 | -0.2 | -5.3 | 97.0 | 1.2 | ·
O=C(N/N=C/c1cccc([N+](=O)[O-])c1)c1cc(-c2ccc3c(c2)OCO3)n[nH]1 | 3.1 | 20.4 | 0.5 | -3.1 | 89.0 | 0.5 | ·
CC(C)(C)NC(=O)C(c1c[nH]c2ccccc12)N(C(=O)Cn1nnc(-c2ccc(Cl)cc2)n1)c1ccccc1F (centres undefined) | -3.0 | 1.8 | -0.6 | 3.0 | 99.0 | -1.2 | ·
CCOC(=O)C1(Cc2ccccc2C(F)(F)F)CCN(C(C)CCn2cccn2)CC1 (centres undefined) | 5.3 | 11.9 | -0.5 | -5.3 | 98.0 | -1.0 | ·
COc1cc2c(cc1OC)CN(C(=S)NC(=O)c1ccccc1)CC2 | 14.3 | 9.6 | -0.6 | -14.3 | 78.0 | 3.5 | ·
O=C(CCCC(=O)N(CC(=O)NC1CCCC1)C1CCCC1)Nc1ccccn1 | -74.4 | 1.7 | -0.4 | ? | 115.0 | -1.9 | 1.0%
CCOC(=O)C1CCN(S(=O)(=O)c2cccc(-c3cn4cc(C)ccc4n3)c2)CC1 | -0.6 | 1.8 | 0.4 | 0.6 | 91.0 | -0.7 | ·
COc1ccccc1CNC(=O)C1CCC(CNC(=O)[C@@H]2Cc3ccccc3CN2)CC1 (some centres undefined) | -77.0 | 3.3 | 0.1 | 77.0* | 106.0 | 0.3 | -4.6%
CN(C(=O)c1cc(-n2cnnc2)ccc1Cl)c1ccccc1 | 11.0 | 4.5 | 0.9 | -11.0 | 89.0 | 2.1 | -3.3%

High-throughput results (PubChem)
